The source of these data is ChEMBL document CHEMBL1122077, “Synthesis and cardiovascular activity of a new series of cyclohexylaralkylamine derivatives related to perhexiline” (1982).

The species entered for assay [1] is Sus scrofa. Description: Antagonism of calcium-induced contraction of a depolarized coronary in pig. The arrangement: unit not given beside the values. Type of assay: functional. In outline:
(§1)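 Helical pig coronary strips (2–2.5 cm long, 3–4 mm wide) at 0.5 g resting tension in modified Krebs-Henseleit (1.25 mmol/L CaCl2), depolarized, contracted with calcium. Antagonist added 30 min beforehand. Result as pA2 (Arunlakshana–Schild) or pD2' (Ariens–Van Rossum, for noncompetitive antagonism).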

The subject of assay [2] is Canis familiaris. Briefly: In vivo percent coronary flow in Mongrel dogs after administration at 3 mg/Kg (iv). The format is functional, Canis lupus familiaris. In outline: (§2)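 Overnight-fasted mongrel dogs of either sex (15–25 kg), pentobarbital 25 mg/kg iv (maintenance 1 mg/kg iv) plus levopromazine 0.5 mg/kg im. Femoral-vein injections at 0.3–1 and 3 mg/kg; coronary flow increase given as percent of the period before the 3 mg/kg injection.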

Assay [3] is filed under the species Rattus norvegicus. Description: Alpha-adrenolytic activity on the descending thoracic branch of the rat aorta. Type of assay: functional. The procedure, abridged:
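Isolated aorta preparation set at 2 g resting tension and stabilized about 2 h. Antagonist was added to the bath 30 min before the assay. Competitive antagonism was expressed as pA2 (Arunlakshana–Schild method). Noncompetitive antagonism was expressed as pD2' (Ariens–Van Rossum calculation).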

Assay [4] is filed under the species Rattus norvegicus. Briefly: Alpha-adrenolytic activity (pA2) on the descending thoracic branch of the rat aorta. The format is functional. The procedure, abridged:
(§3)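 Rat aortic strips held at 2 g resting tension, left about 2 h to stabilize; antagonist put in the bath 30 min before agonist challenge. pA2 by Arunlakshana–Schild analysis as developed by Miesch et al.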

The species named for assay [5] is Sus scrofa. Briefly: Antagonism of calcium-induced contraction on the depolarized coronary of pig; Insoluble. The format is functional, organism-based. The procedure, abridged: as §1
The species entered for assay [6] is Rattus norvegicus. Description: Alpha-adrenolytic activity (pA2) on the descending thoracic branch of the rat aorta; Insoluble. The format is functional, organism-based. The procedure, abridged: as §3
Assay [7] has as its system Canis familiaris. Briefly: In vivo percent coronary flow in Mongrel dogs after administering 3 mg/Kg (iv) of the compound; Insoluble. Type of assay: functional, organism-based. Conditions: Canis lupus familiaris. In outline:
as §2

For the molecule `COc1ccc(CCNCC(c2ccccc2)C2CCCCC2)cc1OC.O=C(O)/C=C\C(=O)O` (stereo not given), the “Ca2+ antagonism” value in the assay filed under Sus scrofa [1] stood at 3.6. Besides, the Coronary flow in the assay with Canis familiaris [2] was 73. Moreover, the Alpha-adrenolytic activity in the assay listed under Rattus norvegicus [3] was found to be 7.25.

Regarding `CC(CCc1ccccc1)NCC(c1ccccc1)C1CCCCC1.O=C(O)/C=C\C(=O)O` (stereo not given), in the assay filed under Rattus norvegicus [4], the Alpha-adrenolytic activity is 7.6. In addition, in the assay listed under Sus scrofa [1], the “Ca2+ antagonism” value was 6.1. The Coronary flow with Canis familiaris [2] was 71.5.

Consider `C1CCC(NCCC23CC4CC(CC(C4)C2)C3)CC1.O=C(O)/C=C\C(=O)O`, for which the Alpha-adrenolytic activity in the assay listed under Rattus norvegicus [4] turned out to be 6.75. Moreover, the “Ca2+ antagonism” value in the assay filed under Sus scrofa [1] came to 4.7. Further, the Coronary flow in the assay on Canis familiaris [2] was determined as 99.

In turn, `O=[N+]([O-])O.c1ccc(C(CNC2CCCCC2)C2CCCCC2)cc1` (stereo not given) gave an Alpha-adrenolytic activity in the assay filed under Rattus norvegicus [4] of 7.9. Moreover, the “Ca2+ antagonism” value in the assay listed under Sus scrofa [1] is reported as 4.6. The molecule further registered a Coronary flow in the assay on Canis familiaris [2] of 62.

With `COc1ccc(CCNCCC(C2CCCCC2)C2CCCCC2)cc1OC.O=C(O)/C=C\C(=O)O`, the “Ca2+ antagonism” value in the assay listed under Sus scrofa [1] stood at 4.1. In addition, the Coronary flow with Canis familiaris [2] is recorded as 44.5. Further, the Alpha-adrenolytic activity in the assay listed under Rattus norvegicus [3] is 6.3.

Molecule `CN(CCC(C1CCCCC1)C1CCCCC1)C1CCCCC1.O=C(O)/C=C\C(=O)O` displayed an Alpha-adrenolytic activity in the assay listed under Rattus norvegicus [4] of 6.15. In addition, in the assay listed under Sus scrofa [1], the “Ca2+ antagonism” value is 4.85. Besides, in the assay with Canis familiaris [2], the Coronary flow was determined as 67.

As for `Cc1ccc(C(CNC2CCCCC2)C2CCCCC2)cc1.O=C(O)/C=C\C(=O)O` (stereo not given), the Alpha-adrenolytic activity in the assay filed under Rattus norvegicus [4] came out at 6.55. In addition, in the assay filed under Sus scrofa [1], the “Ca2+ antagonism” value is 6. In the assay with Canis familiaris [2], this molecule yielded a Coronary flow of 68.

Take `COc1ccc(CC(C)NCC(c2ccccc2)C2CCCCC2)cc1.O=C(O)/C=C\C(=O)O` (stereo not given): in the assay listed under Sus scrofa [1], the “Ca2+ antagonism” value came out at 5.1. Moreover, in the assay on Canis familiaris [2], the Coronary flow amounted to 100.5. This molecule yielded an Alpha-adrenolytic activity in the assay listed under Rattus norvegicus [3] of 6.

Take `C1CCC(NCCCC(C2CCCCC2)C2CCCCC2)CC1.Cl`: the Alpha-adrenolytic activity in the assay listed under Rattus norvegicus [4] was found to be 6.05. Besides, the “Ca2+ antagonism” value in the assay listed under Sus scrofa [1] stood at 4.6. This molecule showed a Coronary flow with Canis familiaris [2] of 95.5.

The molecule `C1CCC(C(CC2CCCCN2)C2CCCCC2)CC1` (stereo not given) [PERHEXILINE] registered an Alpha-adrenolytic activity in the assay listed under Rattus norvegicus [4] of 6.7. In the assay listed under Sus scrofa [1], the “Ca2+ antagonism” value is 5.2. Also, the Coronary flow with Canis familiaris [2] is on record as 37.5.

Take `CC(Cc1ccc(O)cc1)NCC(c1ccccc1)C1CCCCC1.O=[N+]([O-])O` (stereo not given): the “Ca2+ antagonism” value in the assay listed under Sus scrofa [1] is on record as 4.8. In the assay on Canis familiaris [2], this molecule displayed a Coronary flow of 105. In addition, in the assay filed under Rattus norvegicus [3], the Alpha-adrenolytic activity came out at 6.35.

For `COc1ccc(CCNCCC23CC4CC(CC(C4)C2)C3)cc1OC.Cl`, in the assay filed under Sus scrofa [1], the “Ca2+ antagonism” value was determined as 4.8. This molecule also displayed a Coronary flow in the assay on Canis familiaris [2] of 133. In the assay listed under Rattus norvegicus [3], this molecule registered an Alpha-adrenolytic activity of 7.35.

As to `CC(Cc1ccccc1)NCCC(C1CCCCC1)C1CCCCC1.O=C(O)/C=C\C(=O)O` (stereo not given), in the assay listed under Rattus norvegicus [4], the Alpha-adrenolytic activity is given as less than 5. The “Ca2+ antagonism” value in the assay filed under Sus scrofa [1] was 5.2. Besides, the Coronary flow in the assay with Canis familiaris [2] turned out to be 42.

On to `O=[N+]([O-])O.c1ccc(C(CNC2CCCC2)C2CCCCC2)cc1` (stereo not given), for which the Alpha-adrenolytic activity in the assay filed under Rattus norvegicus [4] is 5.9. Besides, the “Ca2+ antagonism” value in the assay filed under Sus scrofa [1] worked out at 6.2. In addition, in the assay on Canis familiaris [2], the Coronary flow is listed as 38.5.

Turning to `C1CCC(NCCCCC(C2CCCCC2)C2CCCCC2)CC1`, the “Ca2+ antagonism” value in the assay filed under Sus scrofa [5] was “Insoluble”. The Alpha-adrenolytic activity entry in the assay listed under Rattus norvegicus [6] is on record as “Insoluble”. Moreover, the Coronary flow entry in the assay with Canis familiaris [7] was “Insoluble”.

`CC(Cc1ccccc1)NCCC12CC3CC(CC(C3)C1)C2.O=C(O)/C=C\C(=O)O` (stereo not given) gave an Alpha-adrenolytic activity in the assay listed under Rattus norvegicus [4] of 7.3. In the assay filed under Sus scrofa [1], the “Ca2+ antagonism” value stood at 4.85. Also, the Coronary flow in the assay with Canis familiaris [2] stood at 146.

`CN1CCCCC1CC(C1CCCCC1)C1CCCCC1` (stereo not given): in the assay filed under Rattus norvegicus [4], the Alpha-adrenolytic activity worked out at 6.9. Further, in the assay filed under Sus scrofa [1], the “Ca2+ antagonism” value is 5.3. For the same molecule, in the assay on Canis familiaris [2], the Coronary flow stood at 135.

In the case of `CC(C)(C)NCC(c1ccccc1)C1CCCCC1.Cl` (stereo not given), in the assay listed under Rattus norvegicus [4], the Alpha-adrenolytic activity turned out to be 7.25. The “Ca2+ antagonism” value in the assay filed under Sus scrofa [1] is less than 4.5. This molecule returned a Coronary flow with Canis familiaris [2] of 104.5.

As for `CC(CCc1ccccc1)NCCC(C1CCCCC1)C1CCCCC1` (stereo not given), the “Ca2+ antagonism” value in the assay listed under Sus scrofa [5] is reported as “Insoluble”. For the same molecule, the Alpha-adrenolytic activity result in the assay listed under Rattus norvegicus [6] is on record as “Insoluble”. For the same molecule, the Coronary flow result with Canis familiaris [7] was “Insoluble”.

With `CC(CCc1ccccc1)NCCC12CC3CC(CC(C3)C1)C2.O=C(O)/C=C\C(=O)O` (stereo not given), in the assay filed under Rattus norvegicus [4], the Alpha-adrenolytic activity is on record as 7.15. Besides, in the assay filed under Sus scrofa [1], the “Ca2+ antagonism” value is 5.1. The molecule also yielded a Coronary flow with Canis familiaris [2] of 215.

Consider `C1CCC(NC(C2CCCCC2)C2CCCCC2)CC1.Cl`, for which, in the assay filed under Rattus norvegicus [4], the Alpha-adrenolytic activity was determined as 6.2. Moreover, in the assay filed under Sus scrofa [1], the “Ca2+ antagonism” value came out at 5.45. The molecule also showed a Coronary flow in the assay on Canis familiaris [2] of 194.

Regarding `Cl.c1ccc(C(CCNC2CCCCC2)C2CCCCC2)cc1` (stereo not given), in the assay filed under Rattus norvegicus [4], the Alpha-adrenolytic activity came to 6.8. The “Ca2+ antagonism” value in the assay filed under Sus scrofa [1] was 5.8. Moreover, the Coronary flow in the assay on Canis familiaris [2] turned out to be 156.

`Cl.Oc1ccc(C(CNC2CCCCC2)C2CCCCC2)cc1` (stereo not given): in the assay filed under Sus scrofa [1], the “Ca2+ antagonism” value is 4.5. Also, the Coronary flow with Canis familiaris [2] is listed as 133.5. This molecule gave an Alpha-adrenolytic activity in the assay filed under Rattus norvegicus [3] of 7.1.

As for `C1CCC(NCCC(C2CCCCC2)C2CCCCC2)CC1.Cl`, the Alpha-adrenolytic activity in the assay filed under Rattus norvegicus [4] worked out at 7.25. Further, in the assay filed under Sus scrofa [1], the “Ca2+ antagonism” value is recorded as 4.85. The molecule further gave a Coronary flow in the assay on Canis familiaris [2] of 130.

For the molecule `CC(Cc1ccccc1)NCC(c1ccccc1)C1CCCCC1.O=C(O)/C=C\C(=O)O` (stereo not given), the Alpha-adrenolytic activity in the assay filed under Rattus norvegicus [4] was determined as 6.9. Further, the “Ca2+ antagonism” value in the assay listed under Sus scrofa [1] turned out to be 6.2. In the assay with Canis familiaris [2], this molecule showed a Coronary flow of 157.
